≈ marks a conversion by molar mass, not a printed value.
Legend:
[1] = Antifungal activity against Penicillium funiculosum ATCC 36839 after 72 hrs by microdilution technique; type: functional; conditions: Talaromyces pinophilus, ATCC 36839, 72 h
Procedure, shortened: (§1)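 Spores were washed off malt agar with 0.85% saline containing 0.1% Tween 80 and adjusted to about 1.0×10^5 per well. Compounds in 5% DMSO were serially diluted (0.001-1.0 mg/ml) in malt broth with inoculum. Plates were shaken at 160 rpm for 72 h at 28 °C. MIC is the lowest concentration without visible growth under a binocular microscope. Three independent experiments in duplicate.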

[2] = test system: Bacillus cereus; assay: Bactericidal activity against Bacillus cereus clinical isolate incubated for 24 hrs followed by re-plating on tryptic soy broth; type: functional
Procedure, shortened: (§2)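 Bacteria were grown in tryptic soy broth, 1.0×10^4 CFU per well, with compounds in 5% DMSO at 0.001-1.0 mg/ml for 24 h at 37 °C. Then 10 µL was subcultured into fresh TSB. MBC is the lowest concentration showing no growth after subculture, taken as 99.5% kill of the original inoculum. Duplicates, repeated three times.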

[3] = test system: Aspergillus fumigatus; assay: Antifungal activity against Aspergillus fumigatus ATCC 1022 after 72 hrs by microdilution technique; type: functional; conditions: ATCC 1022, 72 h; procedure, shortened: as §1
[4] = test system: Aspergillus versicolor; assay: Fungicidal activity against Aspergillus versicolor ATCC 11730 incubated for 72 hrs followed by sub-culturing on broth malt medium and measured after 72 hrs; type: functional; conditions: ATCC 11730, 72 h
Procedure, shortened: (§3)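 After 72 h exposure in malt broth, 2 µL from test wells was subcultured into wells holding 100 µL broth and incubated a further 72 h at 28 °C. MFC is the lowest concentration with no visible growth, taken as 99.5% kill of the original inoculum. Three independent experiments in duplicate.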

[5] = test system: Pseudomonas aeruginosa; assay: Bactericidal activity against Pseudomonas aeruginosa ATCC 27853 incubated for 24 hrs followed by re-plating on tryptic soy broth; type: functional; conditions: ATCC 27853, 24 h; procedure, shortened: as §2
[6] = test system: Aspergillus fumigatus; assay: Fungicidal activity against Aspergillus fumigatus ATCC 1022 incubated for 72 hrs followed by sub-culturing on broth malt medium and measured after 72 hrs; type: functional; conditions: ATCC 1022, 72 h; procedure, shortened: as §3
[7] = test system: Penicillium cyclopium; assay: Antifungal activity against Penicillium verrucosum var. cyclopium food isolate after 72 hrs by microdilution technique; type: functional; procedure, shortened: as §1
[8] = test system: Aspergillus niger; assay: Fungicidal activity against Aspergillus niger ATCC 6275 incubated for 72 hrs followed by sub-culturing on broth malt medium and measured after 72 hrs; type: functional; conditions: ATCC 6275, 72 h; procedure, shortened: as §3
[9] = test system: Staphylococcus aureus; assay: Bactericidal activity against Staphylococcus aureus ATCC 6538 incubated for 24 hrs followed by re-plating on tryptic soy broth; type: functional; conditions: ATCC 6538, 24 h; procedure, shortened: as §2
[10] = test system: Salmonella typhimurium; assay: Bactericidal activity against Salmonella typhimurium ATCC 13311 incubated for 24 hrs followed by re-plating on tryptic soy broth; type: functional, Salmonella enterica subsp. enterica serovar Typhimurium; conditions: Salmonella enterica, ATCC 13311, 24 h; procedure, shortened: as §2
[11] = test system: Staphylococcus aureus; assay: Antibacterial activity against Staphylococcus aureus ATCC 6538 after 24 hrs by iodonitrotetrazolium chloride dye based microdilution method; type: functional; conditions: ATCC 6538, 24 h
Procedure, shortened: (§4)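 Fresh overnight cultures adjusted spectrophotometrically to 1×10^5 CFU/mL, giving 1.0×10^4 CFU per well in tryptic soy broth. Compounds were dissolved in 5% DMSO and tested at 0.001-1.0 mg/ml by serial dilution; 5% DMSO was the negative control. After 24 h at 37 °C, 0.2 mg/mL INT solution was added for 30 min at 37 °C and OD read at 655 nm. MIC is the lowest concentration giving significant growth inhibition versus the positive control. Duplicates, repeated three times.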

[12] = Fungicidal activity against Penicillium funiculosum ATCC 36839 incubated for 72 hrs followed by sub-culturing on broth malt medium and measured after 72 hrs; type: functional; conditions: Talaromyces pinophilus, ATCC 36839, 72 h; procedure, shortened: as §3
[13] = test system: Trichoderma viride; assay: Antifungal activity against Trichoderma viride IAM 5061 after 72 hrs by microdilution technique; type: functional; conditions: IAM 5061, 72 h; procedure, shortened: as §1
[14] = test system: Pseudomonas aeruginosa; assay: Antibacterial activity against Pseudomonas aeruginosa ATCC 27853 after 24 hrs by iodonitrotetrazolium chloride dye based microdilution method; type: functional; conditions: ATCC 27853, 24 h; procedure, shortened: as §4
[15] = test system: Listeria monocytogenes; assay: Bactericidal activity against Listeria monocytogenes NCTC 7973 incubated for 24 hrs followed by re-plating on tryptic soy broth; type: functional; conditions: NCTC 7973, 24 h; procedure, shortened: as §2
[16] = test system: Aspergillus ochraceus; assay: Antifungal activity against Aspergillus ochraceus ATCC 12066 after 72 hrs by microdilution technique; type: functional; conditions: ATCC 12066, 72 h; procedure, shortened: as §1
[17] = test system: Trichoderma viride; assay: Fungicidal activity against Trichoderma viride IAM 5061 incubated for 72 hrs followed by sub-culturing on broth malt medium and measured after 72 hrs; type: functional; conditions: IAM 5061, 72 h; procedure, shortened: as §3
[18] = test system: Bacillus cereus; assay: Antibacterial activity against Bacillus cereus clinical isolate after 24 hrs by iodonitrotetrazolium chloride dye based microdilution assay; type: functional; procedure, shortened: as §4
[19] = test system: Enterobacter cloacae; assay: Bactericidal activity against Enterobacter cloacae incubated for 24 hrs followed by re-plating on tryptic soy broth; type: functional; procedure, shortened: as §2
[20] = test system: Escherichia coli; assay: Antibacterial activity against Escherichia coli ATCC 35210 after 24 hrs by iodonitrotetrazolium chloride dye based microdilution method; type: functional; conditions: ATCC 35210, 24 h; procedure, shortened: as §4
[21] = test system: Micrococcus flavus; assay: Bactericidal activity against Micrococcus flavus ATCC 10240 incubated for 24 hrs followed by re-plating on tryptic soy broth; type: functional; conditions: ATCC 10240, 24 h; procedure, shortened: as §2
[22] = test system: Escherichia coli; assay: Bactericidal activity against Escherichia coli ATCC 35210 incubated for 24 hrs followed by re-plating on tryptic soy broth; type: functional; conditions: ATCC 35210, 24 h; procedure, shortened: as §2
[23] = test system: Micrococcus flavus; assay: Antibacterial activity against Micrococcus flavus ATCC 10240 after 24 hrs by iodonitrotetrazolium chloride dye based microdilution method; type: functional; conditions: ATCC 10240, 24 h; procedure, shortened: as §4
[24] = test system: Penicillium ochrochloron; assay: Antifungal activity against Penicillium ochrochloron ATCC 9112 after 72 hrs by microdilution technique; type: functional; conditions: ATCC 9112, 72 h; procedure, shortened: as §1
[25] = test system: Salmonella typhimurium; assay: Antibacterial activity against Salmonella typhimurium ATCC 13311 after 24 hrs by iodonitrotetrazolium chloride dye based microdilution method; type: functional, Salmonella enterica subsp. enterica serovar Typhimurium; conditions: Salmonella enterica, ATCC 13311, 24 h; procedure, shortened: as §4
[26] = test system: Aspergillus versicolor; assay: Antifungal activity against Aspergillus versicolor ATCC 11730 after 72 hrs by microdilution method; type: functional; conditions: ATCC 11730, 72 h; procedure, shortened: as §1
[27] = test system: Aspergillus niger; assay: Antifungal activity against Aspergillus niger ATCC 6275 after 72 hrs by microdilution technique; type: functional; conditions: ATCC 6275, 72 h; procedure, shortened: as §1
[28] = test system: Enterobacter cloacae; assay: Antibacterial activity against Enterobacter cloacae clinical isolate after 24 hrs by iodonitrotetrazolium chloride dye based microdilution method; type: functional; procedure, shortened: as §4
[29] = test system: Penicillium cyclopium; assay: Fungicidal activity against Penicillium verrucosum var. cyclopium food isolate incubated for 72 hrs followed by sub-culturing on broth malt medium and measured after 72 hrs; type: functional; procedure, shortened: as §3
[30] = test system: Listeria monocytogenes; assay: Antibacterial activity against Listeria monocytogenes NCTC 7973 after 24 hrs by iodonitrotetrazolium chloride dye based microdilution method; type: functional; conditions: NCTC 7973, 24 h; procedure, shortened: as §4
[31] = test system: Penicillium ochrochloron; assay: Fungicidal activity against Penicillium ochrochloron ATCC 9112 incubated for 72 hrs followed by sub-culturing on broth malt medium and measured after 72 hrs; type: functional; conditions: ATCC 9112, 72 h; procedure, shortened: as §3
[32] = test system: Aspergillus ochraceus; assay: Fungicidal activity against Aspergillus ochraceus ATCC 12066 incubated for 72 hrs followed by sub-culturing on broth malt medium and measured after 72 hrs; type: functional; conditions: ATCC 12066, 72 h; procedure, shortened: as §3

| Structure (SMILES) | MIC [1] [×10⁻² mM] | MBC [2] [µM] | MIC [3] [×10⁻² mM] | MFC [4] [×10⁻² mM] | MBC [5] [µM] | MFC [6] [×10⁻² mM] | MIC [7] [×10⁻² mM] | MFC [8] [×10⁻² mM] | MBC [9] [µM] | MBC [10] [µM] | MIC [11] [µM] | MFC [12] [×10⁻² mM] | MIC [13] [×10⁻² mM] | MIC [14] [µM] | MBC [15] [µM] | MIC [16] [×10⁻² mM] | MFC [17] [×10⁻² mM] | MIC [18] [µM] | MBC [19] [µM] | MIC [20] [µM] | also measured |
| --- | --- | --- | --- | --- | --- | --- | --- | --- | --- | --- | --- | --- | --- | --- | --- | --- | --- | --- | --- | --- | --- |
| CCOc1ccc2c(c1)-c1c(ssc1=S)C(C)(C)N2 | 11.8 | 59 (≈ 18.3 µg/mL) | 5.9 | 11.8 | 59 (≈ 18.3 µg/mL) | 11.8 | 8.85 | 11.8 | 59 (≈ 18.3 µg/mL) | 59 (≈ 18.3 µg/mL) | 29.5 (≈ 9.13 µg/mL) | 23.6 | 1.18 | 29.5 (≈ 9.13 µg/mL) | 59 (≈ 18.3 µg/mL) | 11.8 | 2.95 | 29.5 (≈ 9.13 µg/mL) | 59 (≈ 18.3 µg/mL) | 29.5 (≈ 9.13 µg/mL) | MBC [21]: 59 µM (≈ 18.3 µg/mL); MBC [22]: 59 µM (≈ 18.3 µg/mL); MIC [23]: 29.5 µM (≈ 9.13 µg/mL); MIC [24]: 0.79 ×10⁻² mM; MIC [25]: 29.5 µM (≈ 9.13 µg/mL); MIC [26]: 5.9 ×10⁻² mM; MIC [27]: 4.32 ×10⁻² mM; MIC [28]: 29.5 µM (≈ 9.13 µg/mL); MFC [29]: 23.6 ×10⁻² mM; MIC [30]: 29.5 µM (≈ 9.13 µg/mL); MFC [31]: 1.57 ×10⁻² mM; MFC [32]: 23.6 ×10⁻² mM |
| CC1(C)c2ssc(=S)c2-c2cccc3c2N1C(=O)/C3=N/NC(N)=S | 11.5 | 76.4 (≈ 30 µg/mL) | 7.64 | 30.6 | 76.4 (≈ 30 µg/mL) | 15.2 | 11.5 | 30.6 | 76.4 (≈ 30 µg/mL) | 76.4 (≈ 30 µg/mL) | 38.2 (≈ 15 µg/mL) | 30.6 | 1.52 | 38.2 (≈ 15 µg/mL) | 76.4 (≈ 30 µg/mL) | 15.2 | 3.82 | 38.2 (≈ 15 µg/mL) | 76.4 (≈ 30 µg/mL) | 38.2 (≈ 15 µg/mL) | MBC [21]: 76.4 µM (≈ 30 µg/mL); MBC [22]: 76.4 µM (≈ 30 µg/mL); MIC [23]: 38.2 µM (≈ 15 µg/mL); MIC [24]: 3.82 ×10⁻² mM; MIC [25]: 38.2 µM (≈ 15 µg/mL); MIC [26]: 11.5 ×10⁻² mM; MIC [27]: 15.2 ×10⁻² mM; MIC [28]: 38.2 µM (≈ 15 µg/mL); MFC [29]: 30.6 ×10⁻² mM; MIC [30]: 38.2 µM (≈ 15 µg/mL); MFC [31]: 7.64 ×10⁻² mM; MFC [32]: 30.6 ×10⁻² mM |
| COc1cc2c(c([N+](=O)[O-])c1)NC(C)(C)c1ssc(=S)c1-2 | 4.41 | 88.1 (≈ 30 µg/mL) | 17.6 | 8.81 | 176 (≈ 60 µg/mL) | 35.2 | 6.46 | 8.81 | 176 (≈ 59.9 µg/mL) | 352 (≈ 120 µg/mL) | 88.1 (≈ 30 µg/mL) | 8.81 | 3.23 | 88.1 (≈ 30 µg/mL) | 352 (≈ 120 µg/mL) | 2.35 | 4.41 | 44.1 (≈ 15 µg/mL) | 176 (≈ 59.9 µg/mL) | 132 (≈ 45 µg/mL) | MBC [21]: 176 µM (≈ 59.9 µg/mL); MBC [22]: 176 µM (≈ 59.9 µg/mL); MIC [23]: 132 µM (≈ 44.9 µg/mL); MIC [24]: 4.41 ×10⁻² mM; MIC [25]: 176 µM (≈ 60 µg/mL); MIC [26]: 4.41 ×10⁻² mM; MIC [27]: 4.41 ×10⁻² mM; MIC [28]: 88.1 µM (≈ 30 µg/mL); MFC [29]: 17.6 ×10⁻² mM; MIC [30]: 176 µM (≈ 59.9 µg/mL); MFC [31]: 8.81 ×10⁻² mM; MFC [32]: 4.41 ×10⁻² mM |
